Data on four molecules can be found in ChEMBL document CHEMBL1121382, “Inhibitors of polyamine biosynthesis. 8. Irreversible inhibition of mammalian S-adenosyl-L-methionine decarboxylase by substrate analogues” (J Med Chem, 1980).

Data set [1] concerns the target T1, S-adenosylmethionine decarboxylase proenzyme (Rattus norvegicus) (UniProt P17708).
T1 sequence (whole entry): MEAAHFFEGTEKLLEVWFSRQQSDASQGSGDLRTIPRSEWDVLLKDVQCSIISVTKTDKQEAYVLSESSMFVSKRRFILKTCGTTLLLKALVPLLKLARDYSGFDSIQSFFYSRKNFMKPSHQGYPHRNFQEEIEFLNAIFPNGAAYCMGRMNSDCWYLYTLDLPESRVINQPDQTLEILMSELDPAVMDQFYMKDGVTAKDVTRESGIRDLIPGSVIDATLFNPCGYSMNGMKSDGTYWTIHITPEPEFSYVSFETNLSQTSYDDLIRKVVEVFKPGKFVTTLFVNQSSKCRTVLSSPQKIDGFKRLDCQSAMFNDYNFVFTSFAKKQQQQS
Kind of data set: Tested for S-adenosyl-L-methionine decarboxylase activity recovered after 40 min of 0.2 mM compound in incubation media. The data set is classed as functional. In a few lines:
(§1)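 Rat liver enzyme (105000g supernatant from livers of male Sprague-Dawley rats, ammonium sulfate 35–65% cut, methylglyoxal bis(guanylhydrazone)-Sepharose eluate) preincubated at 37 °C, pH 7.0, with 0.3 mg BSA, inhibitor 0, 0.2 or 0.4 mM, ±1.0 mM sodium cyanoborohydride. Aliquots taken at 0, 40, 80 min; activity assayed at 0.2 mM substrate; expressed as % of no-addition control.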

Data set [2] concerns the target T1, S-adenosylmethionine decarboxylase proenzyme (Rattus norvegicus). In words: Tested for S-adenosyl-L-methionine decarboxylase activity recovered after 40 min of 0.2 mM + 1 mM NaBH3CN compound in incubation media. It is filed as functional. In a few lines:
as §1

Data set [3] shares this target. Kind of data set: Tested for S-adenosyl-L-methionine decarboxylase activity recovered after 40 min of 0.4 mM compound in incubation media. It is filed as functional. In a few lines:
as §1

Data set [4] shares this target. In words: Tested for S-adenosyl-L-methionine decarboxylase activity recovered after 80 min of 0.4 mM compound in incubation media. The data set is classed as functional. In a few lines: as §1
Data set [5] deals with T2, S-adenosylmethionine decarboxylase proenzyme (Rattus norvegicus, UniProt P17708).
T2 sequence (P17708 whole entry): T1 sequence (whole entry)
Kind of data set: Tested for inhibition against S-adenosyl-L-methionine decarboxylase from rat liver. In a few lines:
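Partially purified rat liver enzyme; 0.1 M sodium phosphate pH 7.0, 2.5 mM DTT, 2.5 mM putrescine; S-[1-14C]adenosyl-L-methionine at 2.0 × 10⁻⁶ to 1.60 × 10⁻⁴ M; inhibitor 6.25 × 10⁻⁵, 1.25 × 10⁻⁴, 2.50 × 10⁻⁴ M; 30 min, 37 °C; released 14CO2 trapped in ethanolamine and counted, blank-corrected; apparent Ki from short incubations.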

Data set [6] concerns the target T1, S-adenosylmethionine decarboxylase proenzyme (Rattus norvegicus). In words: Tested for S-adenosyl-L-methionine decarboxylase activity recovered after 80 min of 0.2 mM compound in incubation media. The data set is classed as functional. In a few lines: as §1
Data set [7] has the same target. In words: Tested for S-adenosyl-L-methionine decarboxylase activity recovered after 80 min of 0.2 nM compound in incubation media. The data set is classed as functional. The conditions noted are these: in the assay text read “0.2 mM” for “0.2 nM”. In a few lines:
(§2)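 Partially purified rat liver AdoMetDC (ammonium sulfate, then MGBG-Sepharose) preincubated at 37 °C, pH 7.0, with BSA and 0.2 mM inhibitor, no reductant. Aliquots removed at 40 or 80 min, then assayed 30 min at 37 °C in phosphate pH 7.0 with 2.5 mM putrescine, DTT and 0.2 mM [1-14C]AdoMet. Released 14CO2 trapped and counted; activity given as % of buffer-only control at the same time.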

Data set [8] has the same target. In words: Tested for S-adenosyl-L-methionine decarboxylase activity recovered after 40 min of 0.2 nM compound in incubation media. The conditions noted are these: in the assay text read “0.2 mM” for “0.2 nM”. It is filed as functional. In a few lines: as §2
For data set [9] the target is unchanged. Kind of data set: Tested for S-adenosyl-L-methionine decarboxylase activity recovered after 80 min of 0.4 mM compound in incubation media.
For data set [10] the target is unchanged. In words: Tested for S-adenosyl-L-methionine decarboxylase activity recovered after 40 min of 0.4 mM compound in incubation media.
Data set [11] shares this target. In words: Tested for S-adenosyl-L-methionine decarboxylase activity recovered after 40 min of 0.2 mM + 1 mM NaBH3CN compound in incubation media.
Substrate in data set [12]: C[S+](CC[C@H](N)C(=O)[O-])C[C@H]1O[C@@H](n2cnc3c(N)ncnc32)[C@H](O)[C@@H]1O

As a reminder, the Ki is a dissociation constant, usually derived from enzyme kinetics or from competition with a known ligand. Low values mean higher affinity, high ones lower affinity. Broadly, the Km is the substrate concentration at which the rate is half of its maximum.

Take `C[S+](CCC(C)(N)C(=O)O)C[C@H]1O[C@@H](n2cnc3c(N)ncnc32)[C@H](O)[C@@H]1O` (some centres undefined): the Activity in [1] was found to be 89%; in [2], 50%; in data set [3], 77%; in data set [4], 62%; in [6], 81%. In [5], this molecule came in with an inhibitory constant (Ki) of 180 µM.

As to `CC(N)CC[S+](C)C[C@H]1O[C@@H](n2cnc3c(N)ncnc32)[C@H](O)[C@@H]1O` (some centres undefined), the Activity in data set [7] was 66%; in data set [8], 75%; in data set [9], 42%; in data set [10], 65%; in [11], 21%. The same molecule returned an inhibition constant (Ki) in data set [5] of 120 µM.

In the case of `CN(CCCN)C[C@H]1O[C@@H](n2cnc3c(N)ncnc32)[C@H](O)[C@@H]1O`, the Activity in data set [7] came out at 97%; in data set [8], 95%; in data set [9], 97%; in data set [10], 93%; in [11] it was 94%. In data set [5], this molecule gave an inhibition constant Ki of 110 µM.

B1: S-adenosylmethionine decarboxylase proenzyme (Rattus norvegicus), P17708 (protein)
chain: T1 sequence (whole entry)
Regarding B1, in [12], the Km was 51.4 µM.
